How the values were obtained:
[1] = tested on: Rattus norvegicus; test: Antihypertensive activity using C16-PAF in rat at a doses ranging from 1-10 nmol/kg iv; assay type: functional
Procedure, shortened: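 Male Wistar rats (350-430 g, 3-6 per group) under sodium pentobarbital anesthesia (60 mg/kg). Arterial pressure was recorded through a femoral artery catheter. Doses were given iv through a vena cava catheter once readings were stable. Pressure and heart rate were followed every 5 min for 40 min. Falls were expressed relative to C16-PAF given at 1-10 nmol/kg iv.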

[2] = species: Oryctolagus cuniculus; test: Relative activity against platelet aggregation in [14C]5-HT preloaded rabbit platelet for 2 mins; assay type: functional
Procedure, shortened: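 Rabbit platelets preloaded with [14C]serotonin were incubated with a range of analogue amounts for 2 min at 20 °C, and [14C]serotonin release was measured. Activity was expressed relative to the ED50 of C16-PAF.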

[3] = Ratio of antihypertension to platelet activation
[4] = tested on: Rattus norvegicus; test: Hypotensive activity in spontaneously hypertensive rat expressed as decrease in systolic BP at 0.1 mg/kg, po; assay type: functional
Procedure, shortened: (§1)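 Male SHR aged 18-20 weeks, fasted 24 h with free access to water, dosed orally. Systolic pressure was measured indirectly by tail cuff, with heart rate recorded at the same time. The fall in mmHg was read 3 h after dosing, with 4-5 animals per dose, reported as mean ±.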

[5] = tested on: Rattus norvegicus; test: Hypotensive activity in spontaneously hypertensive rat expressed as decrease in systolic BP at 1 mg/kg, po; assay type: functional; procedure, shortened: as §1
[6] = tested on: Rattus norvegicus; test: Hypotensive activity in spontaneously hypertensive rat expressed as decrease in systolic BP at 0.3mg/kg, po; assay type: functional
Procedure, shortened: (§2)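 Male SHR (18-20 weeks old), food withdrawn 24 h beforehand with free access to water; compound given orally; systolic blood pressure in the tail artery read indirectly by tail-cuff, heart rate recorded simultaneously; decrease in systolic pressure (mmHg) taken 3 h after dosing; n = 4-5 animals per dose.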

[7] = tested on: Rattus norvegicus; test: Hypotensive activity in spontaneously hypertensive rat expressed as decrease in systolic BP at 25 mg/kg, po; assay type: functional; procedure, shortened: as §2
[8] = tested on: Rattus norvegicus; test: Hypotensive activity in spontaneously hypertensive rat expressed as decrease in systolic BP at 3 mg/kg, po; assay type: functional; procedure, shortened: as §2

Which Relative activity [1] does the source give for `CCCCCCCCCCCCCCCCOC(C)C(COP(=O)([O-])OCC[N+](C)(C)C)OC(C)=O` (stereo in doubt; 3) here?
The Relative activity was 0.00033.

Which results are given for `CCCCCCCCCCCCCCCCOCC(OC(C)=O)C(C)OP(=O)([O-])OCC[N+](C)(C)C` (single isomer, unassigned)?
Relative activity [2]: 0.00055; Relative activity [1]: 0.001; Ratio [3]: 1.82

With `CCCCCCCCCCCCCCCCOC(C)C(COP(=O)([O-])OCC[N+](C)(C)C)OC(C)=O` (single isomer, unassigned; enantiomer 3) as the molecule, how does the Relative activity [2] read?
Its Relative activity is 0.00056.

And the Relative activity [1]?
Its Relative activity is 0.0001.

What about the Ratio [3] of the same molecule?
The Ratio was 0.18.

Which Relative activity [2] does the source give for `CCCCCCCCCCCCCCCCOC(C)C(COP(=O)([O-])OCC[N+](C)(C)C)OC(C)=O` (stereo in doubt; 2) here?
Its Relative activity is 0.0087.

And the Decrease [4]?
The Decrease was 35 mmHg.

What about the Decrease [5] of the same molecule?
Its Decrease is 69 mmHg.

And the Relative activity [1]?
Its Relative activity is 0.059.

What about the Ratio [3] of the same molecule?
Its Ratio is 6.78.

For `CCCCCCCCCCCCCCCCOCC(OC(C)=O)C(C)OP(=O)([O-])OCC[N+](C)(C)C` (stereo in doubt; 5), which Relative activity [1] is on record?
Its Relative activity is 0.002.

What about the Ratio [3] of the same molecule?
The Ratio was 3.64.

Which Relative activity [2] does the source give for `CCCCCCCCCCCCCCCCOCC(COP(=O)([O-])OCC[N+](C)(C)C)OC(C)=O` (stereo unspecified) [PLATELET ACTIVATING FACTOR] here?
The Relative activity was 1.

What about the Decrease [6] of the same molecule?
The Decrease was 4 mmHg.

What about the Decrease [7] of the same molecule?
Its Decrease is 53 mmHg.

What about the Decrease [8] of the same molecule?
The Decrease was 5 mmHg.

What about the Relative activity [1] of the same molecule?
Its Relative activity is 1.

What about the Ratio [3] of the same molecule?
Its Ratio is 1.

With `CCCCCCCCCCCCCCCCOCC(OC(C)=O)C(C)OP(=O)([O-])OCC[N+](C)(C)C` (stereo in doubt; 6) as the molecule, how does the Relative activity [2] read?
Its Relative activity is 0.00089.

What about the Relative activity [1] of the same molecule?
Its Relative activity is 0.0014.

What about the Ratio [3] of the same molecule?
Its Ratio is 1.57.

Which Relative activity [1] does the source give for `CCCCCCCCCCCCCCCCOCC(OC(C)=O)C(C)OP(=O)([O-])OCC[N+](C)(C)C` (stereo in doubt) here?
Its Relative activity is 0.0002.

With `CCCCCCCCCCCCCCCCOC(C)C(COP(=O)([O-])OCC[N+](C)(C)C)OC(C)=O` (single isomer, unassigned; enantiomer 2) as the molecule, how does the Relative activity [1] read?
Its Relative activity is 0.0002.

Which Relative activity [1] does the source give for `CCCCCCCCCCCCCCCCOCC(C)(COP(=O)([O-])OCC[N+](C)(C)C)OC(C)=O` (stereo unspecified) here?
Its Relative activity is 0.0001.

Reference: ChEMBL document CHEMBL1123217, “Molecular design toward biologically significant compounds based on platelet activating factor: a highly selective agonist as a potential antihypertensive agent” (1986)
